Among the data in ChEMBL document CHEMBL1145088, “Ascochlorin derivatives as ligands for nuclear hormone receptors” (J Med Chem, 2003) are MEC and IC50 values, retold here.

Data set [1] has as its target T1, Peroxisome proliferator-activated receptor gamma (Homo sapiens) (UniProt P37231).
T1 sequence (whole entry): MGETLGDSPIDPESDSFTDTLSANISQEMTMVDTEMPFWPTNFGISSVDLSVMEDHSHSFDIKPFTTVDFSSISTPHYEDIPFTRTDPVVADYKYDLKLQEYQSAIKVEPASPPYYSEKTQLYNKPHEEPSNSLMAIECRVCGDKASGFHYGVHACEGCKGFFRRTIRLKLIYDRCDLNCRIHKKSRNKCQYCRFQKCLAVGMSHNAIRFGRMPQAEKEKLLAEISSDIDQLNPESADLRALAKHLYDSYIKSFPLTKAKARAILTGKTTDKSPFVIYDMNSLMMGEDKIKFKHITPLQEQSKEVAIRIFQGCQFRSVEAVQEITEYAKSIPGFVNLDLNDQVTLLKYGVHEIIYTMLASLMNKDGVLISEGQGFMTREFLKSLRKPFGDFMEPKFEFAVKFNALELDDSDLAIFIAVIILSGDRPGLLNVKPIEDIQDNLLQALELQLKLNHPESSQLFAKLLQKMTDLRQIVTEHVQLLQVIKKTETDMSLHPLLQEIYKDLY
Briefly: Minimum effective concentration required to inhibit Peroxisome proliferator activated receptor gamma (PPAR gamma).

In data set [2] the target is T2, Nuclear receptor subfamily 1 group I member 2 (Homo sapiens, UniProt O75469).
T2 sequence (O75469 whole entry): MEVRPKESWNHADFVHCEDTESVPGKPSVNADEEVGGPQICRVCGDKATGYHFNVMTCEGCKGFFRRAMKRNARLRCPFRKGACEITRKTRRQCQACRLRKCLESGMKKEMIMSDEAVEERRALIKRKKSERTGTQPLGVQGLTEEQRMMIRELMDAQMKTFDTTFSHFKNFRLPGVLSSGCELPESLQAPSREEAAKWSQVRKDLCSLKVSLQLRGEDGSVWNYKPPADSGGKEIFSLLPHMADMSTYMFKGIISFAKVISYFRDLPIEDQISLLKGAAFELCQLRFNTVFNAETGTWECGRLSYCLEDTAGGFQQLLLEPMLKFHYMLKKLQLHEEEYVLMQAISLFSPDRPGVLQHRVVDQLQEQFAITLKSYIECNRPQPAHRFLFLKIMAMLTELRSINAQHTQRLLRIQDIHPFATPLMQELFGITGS
Description: Minimum effective concentration required to inhibit pregnane X receptor (PXR). The essentials:
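U2OS cells (1 × 10^6 per 10 cm dish) were calcium-phosphate transfected with the receptor expression vector (2 µg; Gal4 fusions for PXR and PPARα), the matching reporter (4 µg) and pCMV-β-galactosidase (4 µg). They were cultured 12 h, PBS-washed, given fresh medium 4 h, trypsinized and exposed to drugs 20 h. Luciferase/CAT activity normalized to β-galactosidase as stimulation index; triplicate cultures.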

Data set [3] addresses T3, Androgen receptor (Homo sapiens) (UniProt P10275).
T3 sequence (whole entry): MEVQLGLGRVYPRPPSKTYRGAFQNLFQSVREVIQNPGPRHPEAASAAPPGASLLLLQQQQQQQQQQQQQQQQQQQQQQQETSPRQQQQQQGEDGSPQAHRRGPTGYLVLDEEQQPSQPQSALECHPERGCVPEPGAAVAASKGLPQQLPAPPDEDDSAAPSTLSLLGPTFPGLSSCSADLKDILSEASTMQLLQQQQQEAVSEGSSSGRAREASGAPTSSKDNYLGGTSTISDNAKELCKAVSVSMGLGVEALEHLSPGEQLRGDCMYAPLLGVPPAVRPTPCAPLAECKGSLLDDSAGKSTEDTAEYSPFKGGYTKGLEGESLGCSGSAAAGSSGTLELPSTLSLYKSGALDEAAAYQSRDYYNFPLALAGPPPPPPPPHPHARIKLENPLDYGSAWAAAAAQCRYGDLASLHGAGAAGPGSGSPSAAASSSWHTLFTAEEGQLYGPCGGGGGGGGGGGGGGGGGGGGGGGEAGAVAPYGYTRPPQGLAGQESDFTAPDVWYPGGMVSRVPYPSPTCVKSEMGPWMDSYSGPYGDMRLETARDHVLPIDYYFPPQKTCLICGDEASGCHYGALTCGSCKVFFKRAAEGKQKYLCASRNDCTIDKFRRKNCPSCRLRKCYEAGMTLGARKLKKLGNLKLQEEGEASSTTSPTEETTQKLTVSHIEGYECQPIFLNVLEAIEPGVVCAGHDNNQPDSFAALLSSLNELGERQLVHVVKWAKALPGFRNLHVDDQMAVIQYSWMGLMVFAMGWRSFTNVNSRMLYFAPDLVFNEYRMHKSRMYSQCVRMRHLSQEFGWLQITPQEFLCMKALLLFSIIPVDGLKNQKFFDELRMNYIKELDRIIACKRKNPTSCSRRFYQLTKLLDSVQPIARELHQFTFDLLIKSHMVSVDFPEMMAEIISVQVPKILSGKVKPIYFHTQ
Briefly: Minimum effective concentration for androgen receptor (AR) activation.

The subject of another data set is U2OS (Homo sapiens). Description: Concentration required for inhibition of U2OS cell growth.
A further data set deals with T4, Estrogen receptor (Homo sapiens, UniProt P03372).
T4 sequence (P03372 whole entry): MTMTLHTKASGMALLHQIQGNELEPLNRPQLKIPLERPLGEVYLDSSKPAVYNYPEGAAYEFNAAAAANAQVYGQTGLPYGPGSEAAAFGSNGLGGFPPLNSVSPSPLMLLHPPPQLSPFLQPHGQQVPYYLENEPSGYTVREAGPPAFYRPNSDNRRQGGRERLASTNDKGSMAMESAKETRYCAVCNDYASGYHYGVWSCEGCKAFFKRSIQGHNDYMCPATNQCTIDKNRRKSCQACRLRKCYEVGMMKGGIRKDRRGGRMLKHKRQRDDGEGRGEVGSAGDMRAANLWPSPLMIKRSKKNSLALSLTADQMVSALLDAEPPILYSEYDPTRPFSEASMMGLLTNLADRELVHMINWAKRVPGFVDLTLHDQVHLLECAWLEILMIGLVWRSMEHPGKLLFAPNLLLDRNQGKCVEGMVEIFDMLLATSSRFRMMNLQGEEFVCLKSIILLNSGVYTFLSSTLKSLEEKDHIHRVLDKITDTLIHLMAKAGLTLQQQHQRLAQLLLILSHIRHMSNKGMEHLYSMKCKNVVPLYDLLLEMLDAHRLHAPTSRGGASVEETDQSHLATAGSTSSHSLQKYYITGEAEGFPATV
Briefly: Minimum effective concentration required to activate Estrogen receptor 1 (ER alpha); Not detected.

Data set [4] deals with T2, Nuclear receptor subfamily 1 group I member 2. Briefly: Minimum effective concentration required to activate pregnane X receptor (PXR).
Data set [5] has as its target T5, Estrogen receptor beta (Homo sapiens, UniProt Q92731). Description: Minimum effective concentration required to activate Estrogen receptor 2 (ER beta); Not detected.
Data set [6] concerns the target T6, Peroxisome proliferator-activated receptor alpha (Homo sapiens) (UniProt Q07869).
T6 sequence (whole entry): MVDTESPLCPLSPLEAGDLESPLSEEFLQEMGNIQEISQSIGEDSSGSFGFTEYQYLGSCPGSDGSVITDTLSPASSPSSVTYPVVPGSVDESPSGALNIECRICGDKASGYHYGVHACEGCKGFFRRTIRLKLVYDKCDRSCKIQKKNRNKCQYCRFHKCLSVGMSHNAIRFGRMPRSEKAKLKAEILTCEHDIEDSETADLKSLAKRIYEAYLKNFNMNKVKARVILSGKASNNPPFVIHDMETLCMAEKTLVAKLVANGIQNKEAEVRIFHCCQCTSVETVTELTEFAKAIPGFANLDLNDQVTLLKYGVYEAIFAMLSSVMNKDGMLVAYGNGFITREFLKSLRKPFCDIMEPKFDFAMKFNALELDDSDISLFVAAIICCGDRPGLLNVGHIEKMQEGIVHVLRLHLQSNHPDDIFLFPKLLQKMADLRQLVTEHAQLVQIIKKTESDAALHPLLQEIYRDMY
Description: Minimum effective concentration for peroxisome proliferator activated receptor (PPAR alpha) activation.

The target of data set [7] is T5, Estrogen receptor beta. Briefly: Minimum effective concentration for Estrogen receptor 2 (ER beta) inhibition. The essentials:
(§1)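 U2OS cells were calcium-phosphate co-transfected with an ER expression vector (2 µg), an ER reporter plasmid (4 µg) and pCMV-β-galactosidase (4 µg) as internal control. After 12 h cells were PBS-washed and recovered 4 h, then trypsinized and exposed to drugs for 20 h. Lysate reporter activity was normalised to β-gal and expressed as stimulation index; triplicate cultures.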

Data set [8] addresses T7, Estrogen receptor (Homo sapiens) (UniProt P03372).
T7 sequence (whole entry): T4 sequence (P03372 whole entry)
Description: Minimum effective concentration for Estrogen receptor 1 (ER alpha) inhibition. The essentials: as §1

T5 sequence (Q92731 whole entry): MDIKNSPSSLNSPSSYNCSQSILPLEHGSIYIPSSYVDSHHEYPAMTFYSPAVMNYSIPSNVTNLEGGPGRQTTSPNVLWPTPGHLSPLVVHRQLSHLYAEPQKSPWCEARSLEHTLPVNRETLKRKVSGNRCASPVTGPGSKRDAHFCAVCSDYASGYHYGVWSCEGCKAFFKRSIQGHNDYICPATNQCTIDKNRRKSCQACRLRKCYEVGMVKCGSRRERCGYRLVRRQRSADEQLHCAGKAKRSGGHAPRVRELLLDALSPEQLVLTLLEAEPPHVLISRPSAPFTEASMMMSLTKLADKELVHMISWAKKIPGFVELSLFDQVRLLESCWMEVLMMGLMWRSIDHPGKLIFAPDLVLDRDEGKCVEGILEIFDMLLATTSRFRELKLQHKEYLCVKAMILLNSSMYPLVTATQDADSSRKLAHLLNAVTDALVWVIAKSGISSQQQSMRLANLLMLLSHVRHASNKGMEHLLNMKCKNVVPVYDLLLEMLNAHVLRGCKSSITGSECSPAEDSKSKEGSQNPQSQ

`COc1c(C=O)c(C)c(Cl)c(OC(=O)c2ccncc2)c1C/C=C(C)/C=C/[C@@]1(C)[C@H](C)CCC(=O)[C@@H]1C`: the MEC worked out at 0.3 µM in data set [1] and 3 µM in data set [2].
As to `COc1c(C=O)c(C)c(Cl)c(OC(=O)c2ccccn2)c1C/C=C(C)/C=C/[C@@]1(C)[C@H](C)CCC(=O)[C@@H]1C`, the MEC was determined as 30 µM in [1] and 1 µM in data set [2].
Consider `CC(/C=C/[C@@]1(C)[C@H](C)CCC(=O)[C@@H]1C)=C\Cc1c(O)c(C=O)c(C)c(Cl)c1OC(=O)c1ccccn1`, for which the MEC in data set [1] amounted to 3 µM; in data set [2], 1 µM.
For `CC(=O)Oc1c(Cl)c(C)c(C(=O)O)c(OC(C)=O)c1C/C=C(C)/C=C/[C@@]1(C)[C@H](C)CCC(=O)[C@@H]1C`, the MEC in data set [3] is 1 µM; on Estrogen receptor, “Not Active”; in [4], 1 µM; on Estrogen receptor beta [5] it was “Not Active”. Moreover, half-maximal inhibition in the data set on U2OS (Homo sapiens) (IC50) was put at 32 µM.
On to `C/C(=C\Cc1c(O)c(Cl)c(C)c(C=O)c1O)CC/C=C(\C)C1=CC(=O)C(C)(C)O1`, for which the MEC in [6] was 10 µM; at Estrogen receptor, “Not Active”; in data set [4] it was 1 µM; at Estrogen receptor beta [5], “Not Active”. 56 µM corresponded to half-maximal inhibition in the data set on U2OS (Homo sapiens) (IC50).
For `CC(/C=C/[C@@]1(C)[C@H](C)CCC(=O)[C@@H]1C)=C\Cc1c(O)c(Cl)c(C)c(C=O)c1O` [ASCOCHLORIN], the MEC (at Estrogen receptor beta [7]; in data set [8]; in data set [4]) was 1 µM each time. Moreover, the IC50 (usually the concentration that inhibits the measured activity by half) in the data set with U2OS (Homo sapiens) is 1 µM.
